Screening data as filed in PubChem.
CHOP UPR activ: activators of apoptotic arm of unfolded protein response (CHOP); CHO-CHOP luciferase reporter, UPR activation, luminescence; percent of tunicamycin response over DMSO baseline; activation, % at 10 µM; 330,000 tested, 0.34% active;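 active = at 10 µM dose, activation of 40% or more, normalized to positive control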;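 also: 100% = tunicamycin at 10 µg/mL and 0% = DMSO alone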
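assay system = CHO CHOP reporter cells | amount = 500 CHO-CHOP cells per well | buffer or medium = F12 with 10% FBS | incubation = 16-18 h cell attachment, then 6 h compound exposure, 37 °C | detection = luminescence read with Steady-Glo | read-out = percent activation relative to tunicamycin control | controls = tunicamycin high control, DMSO low control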
MC4R barr agon: agonists of human melanocortin 4 receptor (MC4R) beta-arrestin; U2OS MC4R beta-arrestin complementation, luminescence; percent of melanotan II response, DMSO zero; 360,000 tested, 0.98% active; activation, % at 8.9 µM;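 active = activation above a per-plate cutoff, the mean activation of sample wells on that plate plus 3 SD, cut at about 8% in these data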
UPR XBP1 act: activators of adaptive arm of unfolded protein response (XBP1) | CHO-XBP1 luciferase reporter, IRE1-XBP1 UPR activation, luminescence; percent of tunicamycin response, DMSO as zero | activation, % at 20 µM | 330,000 tested, 0.33% active;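 active = versus positive control, 20 µM dose yields 30% or more activation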;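 also: 100% = tunicamycin at 10 µg/mL and 0% = DMSO only wells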
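Material: CHO-XBP1 cells stably carrying IRE1-XBP1-driven luciferase reporter | Medium: F12 with 10% serum | Compound dosing: 20 µM single concentration, DMSO 1% | Incubation: Overnight seeding at 37 °C, 6 h compound treatment at 37 °C | Detection: Steady-Glo luminescence read | Read-out basis: % activation of reporter signal versus tunicamycin and DMSO controls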
Bfl-1 A1 inh: inhibitors of the anti-apoptotic protein A1, read as caspase activation; MEF A1-2A-BIM cells, Caspase-Glo 3/7 luminescence, 3 h; percent of clofoctol response, vehicle zero; 330,000 tested, 0.066% active; AID 2462; caspase activation, % (no concentration beside the values);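 active = over half of replicate activation scores above 10%, or exactly half above 10 with the replicate mean above 10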
MC4R antagonist: blocks human MC4R cAMP signaling; inhibition, % at 6.5 µM; P32245; 360,000 tested, 0.48% active; MC4R-expressing cells, MTII-stimulated cAMP, LANCE TR-FRET;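 active = inhibition above its plate's cutoff, the mean of tested wells on that plate plus 3 SD, cut at about 29% in these data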;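 also: 0% = Melanotan II alone and 100% = Melanotan II plus saturating MCL0020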
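System: U2OS-MC4R stable cell line; Technique: Eu-cAMP/anti-cAMP TR-FRET, emission 671 nm; Repeats: single well per compound; Also added: Melanotan II; Dosing: one concentration, 6.5 µM nominal; Schedule: 30-min compound, 1-h challenge, 1-h detection, room temperature.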
MC4R barr conf: human MC4R beta-arrestin agonism confirmation; shares compounds with MC4R barr agon; U2OS MC4R beta-arrestin recruitment, luminescence; scaled DMSO 0%, Melanotan II 100%; activation, % at 8.9 µM; 2,400 tested, 31% active; AID 602192;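 active = mean activation across replicates above the hit cutoff set in the earlier primary screen, cut at about 8% in these data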
MOR DOR agonist: counter-screen for MC4R agonists: agonists of mu-delta opioid heterodimer. U2OS PathHunter beta-arrestin, beta-gal luminescence; percent of deltorphin B response, DMSO zero. shares compounds with MC4R barr agon. 2,400 tested, 5.8% active. activation, % at 9.2 µM;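 active = mean activation across replicates exceeds the hit threshold derived in the earlier primary screen, cut at about 18% in these data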;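 also: 100% = deltorphin B at 0.9 µM final and 0% = DMSO alone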
Target sequence (P35372 whole entry, looked up): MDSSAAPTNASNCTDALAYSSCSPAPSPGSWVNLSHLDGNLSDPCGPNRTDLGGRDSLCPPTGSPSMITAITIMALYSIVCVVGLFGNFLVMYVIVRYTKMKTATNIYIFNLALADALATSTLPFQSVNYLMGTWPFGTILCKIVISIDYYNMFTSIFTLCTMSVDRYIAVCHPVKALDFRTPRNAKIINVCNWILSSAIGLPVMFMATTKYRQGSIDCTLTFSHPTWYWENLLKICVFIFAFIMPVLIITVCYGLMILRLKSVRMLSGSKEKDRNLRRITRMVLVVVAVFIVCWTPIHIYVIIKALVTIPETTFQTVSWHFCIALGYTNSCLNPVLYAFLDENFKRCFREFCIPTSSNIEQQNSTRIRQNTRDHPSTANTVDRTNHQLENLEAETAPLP
Target sequence (P41143 whole entry, looked up): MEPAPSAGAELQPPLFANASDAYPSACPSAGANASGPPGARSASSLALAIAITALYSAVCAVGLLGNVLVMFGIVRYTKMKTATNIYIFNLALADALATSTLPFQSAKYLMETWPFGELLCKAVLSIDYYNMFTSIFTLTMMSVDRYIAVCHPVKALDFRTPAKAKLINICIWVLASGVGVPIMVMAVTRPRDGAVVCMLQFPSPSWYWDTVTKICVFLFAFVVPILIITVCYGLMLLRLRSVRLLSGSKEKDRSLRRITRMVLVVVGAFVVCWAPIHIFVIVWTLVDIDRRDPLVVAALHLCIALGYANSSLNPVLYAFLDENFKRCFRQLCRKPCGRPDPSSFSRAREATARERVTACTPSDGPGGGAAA
Numbers without * were called inactive. Most compounds without a hit are left out; they make up all but 2% or so of the library.

Screening Cc1cc(NC(=O)CCN2C(=O)/C(=C/c3ccccc3Cl)SC2=S)no1 returned CHOP UPR activ -1, MC4R barr agon 16*, UPR XBP1 act -1, Bfl-1 A1 inh 0, MC4R antagonist 4, MC4R barr conf 5 and MOR DOR agonist 3.
`CCN(CC)c1ccc(/C=N/NC(=O)Cc2nnc(NC(=O)Nc3ccccc3)s2)cc1` gave CHOP UPR activ 0, MC4R barr agon 11*, UPR XBP1 act -1, Bfl-1 A1 inh 1, MC4R antagonist 1, MC4R barr conf 0 and MOR DOR agonist 2.
`CCC(=O)N1CCC1(C)C(=O)Nc1nccs1` (centres undefined) gave MC4R barr agon -1 and MC4R antagonist 3.
For COc1ccc(-c2nc3c(Br)c(N)c(Br)cc3o2)cc1 the results were CHOP UPR activ 8, MC4R barr agon 11*, UPR XBP1 act 9, Bfl-1 A1 inh 1, MC4R antagonist 9, MC4R barr conf 8 and MOR DOR agonist 4.
Screening O=c1[nH]c(NCCO)nc2c1C1(CCCC1)Cc1ccccc1-2 returned CHOP UPR activ 2, MC4R barr agon -2, UPR XBP1 act -2, Bfl-1 A1 inh 0 and MC4R antagonist 3.
For Nc1c(-c2ccccn2)cnn1-c1nc(-c2ccc(F)cc2)cs1 the results were CHOP UPR activ 3, MC4R barr agon 9.7*, UPR XBP1 act 3, Bfl-1 A1 inh 0, MC4R antagonist -1, MC4R barr conf 4 and MOR DOR agonist 2.
N#CC(=Cc1ccccn1)c1nc(-c2ccc(Cl)cc2)cs1 was read as MC4R barr agon 17*, MC4R antagonist 1, MC4R barr conf 3 and MOR DOR agonist 3.
Screening Cc1cnc(C)c(Nc2nc(C(N)Cc3ccc(Cl)cc3)cs2)n1 (centres undefined) returned MC4R barr agon 1 and MC4R antagonist 1.
COc1ccc2c(c1)CCCC2NS(=O)(=O)OCC(Cl)(Cl)Cl (centres undefined) was read as CHOP UPR activ -1, MC4R barr agon 10*, UPR XBP1 act 0, Bfl-1 A1 inh -1, MC4R antagonist 9, MC4R barr conf 3 and MOR DOR agonist 10.
`COc1cc([N+](=O)[O-])ccc1NC(=O)COC(=O)c1n[nH]c2ccccc12` gave CHOP UPR activ 2, MC4R barr agon 1, UPR XBP1 act 2, Bfl-1 A1 inh -1 and MC4R antagonist 3.
For c1ccc(-c2nnc(-c3c[nH]c4ccccc34)nc2-c2ccccc2)cc1 the results were CHOP UPR activ 4, MC4R barr agon 15*, UPR XBP1 act 10, Bfl-1 A1 inh 0, MC4R antagonist 8, MC4R barr conf -4 and MOR DOR agonist 1.
CCn1c(SCC(=O)Nc2ccc(NC(=O)c3ccco3)c(OC)c2)nc2ccccc2c1=O was read as CHOP UPR activ -2, MC4R barr agon 18*, UPR XBP1 act 2, Bfl-1 A1 inh 0, MC4R antagonist 15, MC4R barr conf 5 and MOR DOR agonist 2.
Screening CCn1cc(C(=O)NCc2cccc(C(F)(F)F)c2)c(=O)c2ccc(C)nc21 returned CHOP UPR activ 0, MC4R barr agon 14*, UPR XBP1 act -7, Bfl-1 A1 inh 2, MC4R antagonist 3, MC4R barr conf 2 and MOR DOR agonist 4.
Screening C=CCn1c(COc2cc(C)ccc2C(C)C)nnc1SCC(=O)c1c(N)n(C)c(=O)n(C)c1=O returned CHOP UPR activ -1, MC4R barr agon 9.7*, UPR XBP1 act 1, Bfl-1 A1 inh -1, MC4R antagonist 7, MC4R barr conf 3 and MOR DOR agonist 4.
Screening O=C(NCCc1ccccc1)C1Cc2c(-c3ccc(Cl)cc3)ccnc2O1 (centres undefined) returned MC4R barr agon -1 and MC4R antagonist 3.
